Test results as given in article PMC3558982 (Chemical science (Royal Society of Chemistry : 2010), 2013).
Read-outs that look alike come from different tables or passages of the source.

Experiments:
[1] = test system: Ddp1; settings: 30 minutes at 37 °C; ref 22c; cited from earlier work
[2] = biological target: protein kinase Akt (Homo sapiens, UniProt P31749); assay: Inhibition of Akt phosphorylation at threonine 308 by PDK1; type: biochemical
In short: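 Akt Thr308 phosphorylation was detected by Western blot with a phosphospecific antibody, with a total-Akt blot as loading control. IC50 was determined in three independent experiments.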

[3] = biological target: Ddp1 phosphohydrolase (Saccharomyces cerevisiae, UniProt Q99321); assay: Inhibition of His-Ddp1 mediated Ap5A hydrolysis; type: biochemical, yeast; settings: for inhibition profile of Ddp1 mediated Ap5A hydrolysis (in words): compared with 5PP-IP5, Figures 5b and S4
Ddp1 phosphohydrolase, sequence (Q99321 whole entry): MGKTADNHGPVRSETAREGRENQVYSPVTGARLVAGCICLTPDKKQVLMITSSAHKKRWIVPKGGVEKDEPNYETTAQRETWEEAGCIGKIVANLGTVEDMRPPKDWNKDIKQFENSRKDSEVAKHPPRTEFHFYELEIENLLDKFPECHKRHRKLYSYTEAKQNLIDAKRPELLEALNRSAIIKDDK

[4] = 1H and 31P NMR titration in D2O; type: physicochemical; settings: D2O with 140mM K+, 10mM Na+, 1mM Mg2+, room temperature
[5] = Stability in aqueous solution at room temperature; type: physicochemical; settings: for decomposition in aqueous solution: neutral pH, 40 days at room temperature

protein kinase Akt, sequence (P31749 whole entry): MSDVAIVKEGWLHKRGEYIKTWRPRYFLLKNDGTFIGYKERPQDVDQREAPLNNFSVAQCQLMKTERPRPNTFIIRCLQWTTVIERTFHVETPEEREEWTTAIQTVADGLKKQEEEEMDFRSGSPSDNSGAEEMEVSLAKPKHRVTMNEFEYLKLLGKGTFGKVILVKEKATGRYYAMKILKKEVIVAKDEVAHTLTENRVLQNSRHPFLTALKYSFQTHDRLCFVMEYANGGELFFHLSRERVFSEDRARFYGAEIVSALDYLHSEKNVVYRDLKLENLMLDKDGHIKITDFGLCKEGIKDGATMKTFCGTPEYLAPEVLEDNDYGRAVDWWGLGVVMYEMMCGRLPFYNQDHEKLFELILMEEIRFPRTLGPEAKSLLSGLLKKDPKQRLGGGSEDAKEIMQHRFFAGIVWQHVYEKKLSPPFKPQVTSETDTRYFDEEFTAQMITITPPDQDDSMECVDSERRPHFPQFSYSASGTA

SMILES	pD of ring inversion (conformational change) [4]	inhibition profile of Ddp1 mediated Ap5A hydrolysis (in words) [3]	decomposition in aqueous solution [5]	hydrolysis by Ddp1 [1]	other results
O=P(O)(O)OC1[C@@H](OP(=O)(O)O)[C@@H](OP(=O)(O)O)C(OP(=O)(O)OP(=O)(O)O)[C@H](OP(=O)(O)O)[C@H]1OP(=O)(O)O (stereo partly shown) [1PP-IP5]				completely hydrolysed to IP6	
O=P(O)(O)OC1C(OP(=O)(O)O)C(OP(=O)(O)O)C(OP(=O)(O)O)C(OP(=O)(O)O)C1OP(=O)(O)O (stereo not shown) [IP6, inositol hexakisphosphate, reference compound]					IC50 in Ddp1 Ap5A hydrolysis relative to 5PP-IP5 ([3]; data not shown): more than ten times higher
O=P(O)(O)CP(=O)(O)O[C@@H]1[C@@H](OP(=O)(O)O)[C@H](OP(=O)(O)O)[C@H](O)[C@H](OP(=O)(O)O)[C@H]1OP(=O)(O)O [5PCP-IP4]		very similar inhibition profiles	no signs of decomposition		

Now from value to compound, other results behind:

pD of ring inversion (conformational change) [4]	inhibition profile of Ddp1 mediated Ap5A hydrolysis (in words) [3]	decomposition in aqueous solution [5]	SMILES	hydrolysis by Ddp1 [1]	other results
~8.8			O=P(O)(O)O[C@H]1[C@@H](OP(=O)(O)O)[C@H](OP(=O)(O)O)[C@@H](OP(=O)(O)OP(=O)(O)O)[C@H](OP(=O)(O)O)[C@H]1OP(=O)(O)O [5PP-IP5, reference compound]	no signs of hydrolysis	IC50 [2]: 217 nM; IC50 [3]: 2500 nM
~8.8	very similar inhibition profiles	no signs of decomposition	O=P(O)(O)CP(=O)(O)O[C@H]1[C@H](OP(=O)(O)O)[C@@H](OP(=O)(O)O)[C@@H](OP(=O)(O)O)[C@@H](OP(=O)(O)O)[C@@H]1OP(=O)(O)O [5PCP-IP5]		IC50 ([2]; read-out: IC50, inhibition of Akt phosphorylation at threonine 308, purified inactive Akt and activated PDK1, three independent experiments): 129 nM; decomposition at low or high pD ([5]; pD 2.0 or 13.0, 40 days at room temperature): no detectable decomposition
